Data: ChEMBL document CHEMBL1154107, “Inhibitors of VIM-2 by screening pharmacologically active and click-chemistry compound libraries” (Bioorg Med Chem, 2009)
Converted amounts (≈) assume the structure as drawn. The source made the active and inactive calls. The rule behind the calls is not given here.

Key:
[1] = Inhibition of VIM2 using nitrocefin as substrate at 56 uM after 15 mins by microtiter plate assay
[2] = Inhibition of VIM2 using nitrocefin as substrate after 15 mins by microtiter plate assay
[3] = Inhibition of VIM2 using CCF2 as substrate after 15 mins by FRET assay
[4] = Inhibition of IMP1 using nitrocefin as substrate after 15 mins by microtiter plate assay
[5] = Inhibition of IMP1 in Escherichia coli
Enterobacter cloacae = assay: Inhibition of Enterobacter cloacae AmpC using nitrocefin as substrate at 25 uM after 15 mins by microtiter plate assay
[6] = Inhibition of Enterobacter cloacae AmpC using nitrocefin as substrate after 15 mins by microtiter plate assay
[7] = Inhibition of TEM-1 using nitrocefin as substrate after 15 mins by microtiter plate assay
[8] = Inhibition of VIM2 using nitrocefin as substrate by rapid dilution method
[9] = Inhibition of IMP1 using nitrocefin as substrate at 56 uM after 15 mins by microtiter plate assay
[10] = system: Escherichia coli BL21(DE3); assay: Inhibition of VIM2 in imipenem-resistant Escherichia coli BL21(DE3) assessed as potentiation of imipenem-induced bactericidal activity at 50 uM after 18 hrs by twofold serial broth dilution method
[11] = Inhibition of TEM-1 using nitrocefin as substrate at 25 uM after 15 mins by microtiter plate assay
Escherichia coli [12] = assay: Antibacterial activity against imipenem-resistant Escherichia coli BL21(DE3) expressing VIM2 gene after 18 hrs by twofold serial broth dilution method; assay type: functional
Procedure, shortened: (§1)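 Two-fold serial broth dilution MIC per CLSI, 10-point dilutions in Iso-Sensitest broth, 2 mL tubes. BL21 grown 5 h at 37°C in LB (kanamycin 30 μg/mL for pET-9a VIM-2 transformants). Inoculum 5 × 10^5 CFU/mL; shaken ≥18 h at 37°C aerobically.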

[13] = Inhibition of VIM2 using CCF2 as substrate at 44 uM after 15 mins by FRET assay
Procedure, shortened: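 VIM-2 (0.1 nM final) in 50 mM HEPES, 50 μM ZnSO4, 0.05% Brij 35, pH 7.1, preincubated 15 min at RT with compound; CCF2-FA added to 10 μM, 25 min at RT, stopped with EDTA. Ratiometric fluorescence read at excitation 409 nm, emission 460/535 nm. Triplicate ten-point 1:3 dilutions; IC50 from four-parameter fit of ratio data.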

Escherichia coli [14] = assay: Antibacterial activity against imipenem-non resistant Escherichia coli BL21(DE3) after 18 hrs by twofold serial broth dilution method; assay type: functional; procedure, shortened: as §1
Escherichia coli [15] = assay: Bactericidal activity against imipenem-resistant Escherichia coli BL21(DE3) expressing VIM2 gene at […] after 24 hrs by broth microdilution method; assay type: functional
Escherichia coli [16] = assay: Bactericidal activity against imipenem-non resistant Escherichia coli BL21(DE3) at […] after 24 hrs by broth microdilution method; assay type: functional
Escherichia coli [17] = assay: Bacteriostatic activity against imipenem-resistant Escherichia coli BL21(DE3) expressing VIM2 gene at […] after 24 hrs by broth microdilution method; assay type: functional
Escherichia coli [18] = assay: Bacteriostatic activity against imipenem-non resistant Escherichia coli BL21(DE3) at […] after 24 hrs by broth microdilution method; assay type: functional
[19] = system: Escherichia coli BL21(DE3); assay: (§2) Inhibition of VIM2 in imipenem-resistant Escherichia coli BL21(DE3) assessed as potentiation of imipenem-induced bactericidal activity at […] after 18 hrs by checkerboard microdilution method
[20] = system: Escherichia coli BL21(DE3); assay: as §2; remark: listed apart in the source
[21] = system: Escherichia coli BL21(DE3); assay: Inhibition of VIM2 in imipenem-resistant Escherichia coli BL21(DE3) assessed as potentiation of imipenem-induced bactericidal activity at 4.2 ug/mL after 18 hrs by checkerboard microdilution method
Procedure, shortened: (§3)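 Checkerboard in 96-well plates, 0.2 mL. […] BL21/VIM-2 pre-grown 5 h at 37°C with kanamycin; inoculum 1 × 10^6 CFU/mL. Shaken ≥18 h at 37°C. MIC read per CLSI; synergy by ΣFIC; QC strain ATCC 35218.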

Escherichia coli [22] = assay: Bactericidal activity against imipenem-non resistant Escherichia coli BL21(DE3) at […] after 6 hrs by broth microdilution method; assay type: functional
[23] = system: Escherichia coli BL21(DE3); assay: Inhibition of VIM2 in imipenem-resistant Escherichia coli BL21(DE3) assessed as potentiation of imipenem-induced bactericidal activity at 4.5 ug/mL after 18 hrs by checkerboard microdilution method; procedure, shortened: as §3
Escherichia coli [24] = assay: Bactericidal activity against imipenem-resistant Escherichia coli BL21(DE3) expressing VIM2 gene at […] after 6 hrs by broth microdilution method; assay type: functional
[25] = Inhibition of VIM2 using nitrocefin as substrate at 15 uM after 15 mins by microtiter plate assay
Escherichia coli [26] = assay: Selectivity ratio of MIC for imipenem-resistant Escherichia coli BL21(DE3) expressing VIM2 gene to MIC for imipenem-non resistant Escherichia coli BL21(DE3); assay type: functional
Escherichia coli [27] = assay: Bactericidal activity against imipenem-resistant Escherichia coli BL21(DE3) expressing VIM2 gene at […] up to 6 hrs by broth microdilution method; assay type: functional
[28] = system: Escherichia coli BL21(DE3); assay: Inhibition of VIM2 in imipenem-resistant Escherichia coli BL21(DE3) assessed as potentiation of imipenem-induced bactericidal activity at 8.9 ug/mL after 18 hrs by checkerboard microdilution method; procedure, shortened: as §3
Escherichia coli [29] = assay: Bactericidal activity against imipenem-non resistant Escherichia coli BL21(DE3) at […] up to 6 hrs by broth microdilution method; assay type: functional
[30] = Inhibition of VIM2 using CCF2 as substrate at 36 uM after 15 mins by FRET assay
Procedure, shortened: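 FRET endpoint assay in 50 mM HEPES, 50 μM ZnSO4, 0.05% Brij 35, pH 7.1. VIM-2 (0.1 nM final) preincubated 15 min at RT with compound. CCF2-FA added to 10 μM final, 25 min at RT, stopped with EDTA. Excitation 409 nm, emissions 460 and 535 nm, read as ratio. Triplicate dilution series starting at 56 μM nominal.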

[31] = Inhibition of IMP1 using nitrocefin as substrate at 140 uM after 15 mins by microtiter plate assay

Cn1cc(Cc2nn[nH]c2CNS(=O)(=O)c2ccc(I)cc2)c2ccccc21
inhibition [1]: 11%
IC50 [2]: > 56 µM

O=C(O)CC(Cc1ccccc1Cl)C(=O)O (stereo not given)
IC50 [3]: 50 µM
IC50 [2]: 33 µM
IC50 [4]: 1.6 µM
Ki [4]: 1.6 µM
Ki [5]: 3.3 µM

Cc1ccc(Cl)cc1N1CCN(Cc2nn[nH]c2CNS(=O)(=O)c2ccc(I)cc2)CC1
inhibition [1]: 0%
IC50 [2]: > 56 µM

COCc1nn[nH]c1CNS(=O)(=O)c1ccc(I)cc1
inhibition (Enterobacter cloacae): 0%
IC50 [6]: > 25 µM
IC50 [7]: > 25 µM
Ki [8]: 1.41 µM
inhibition [9]: 0%
Activity [10]: inactive
inhibition [1]: 74%
IC50 [3]: 4.1 µM
IC50 [2]: 7.3 µM
IC50 [4]: > 56 µM
inhibition [11]: 0%
MIC (Escherichia coli [12]): > 60 µg/mL
inhibition [13]: 90%
MIC (Escherichia coli [14]): > 60 µg/mL

O=C1c2c(O)ccc(O)c2C(=O)c2c(NCCNCCO)ccc(NCCNCCO)c21
Activity (Escherichia coli [15]): inactive
Activity (Escherichia coli [16]): inactive
Activity [10]: Active
Activity (Escherichia coli [17]): inactive
Activity (Escherichia coli [18]): inactive
Activity [19]: Active
Activity [20]: Active
Activity [21]: Active

CC1(C)OCC(COCc2nn[nH]c2CNS(=O)(=O)c2ccc(I)cc2)O1 (stereo not given)
inhibition [1]: 31%
IC50 [2]: > 56 µM

4-[sequence] ACID
Activity (Escherichia coli [22]): inactive
Activity [23]: Active
Activity (Escherichia coli [24]): inactive
inhibition [25]: 80%
inhibition (Enterobacter cloacae): 0%
Ratio (Escherichia coli [26]): 9
Activity (Escherichia coli [27]): Active
Activity [28]: Active
Activity [10]: Active
Activity (Escherichia coli [17]): inactive
Activity (Escherichia coli [29]): Active
Activity (Escherichia coli [18]): inactive
inhibition [30]: 83%
inhibition [11]: 0%
inhibition [31]: 0%
MIC (Escherichia coli [12]): 17.9 µg/mL
Activity [20]: Active
MIC (Escherichia coli [14]): 17.9 µg/mL

4-CHLOROMERCURIBENZOIC ACID
IC50 [6]: > 25 µM
IC50 [7]: > 25 µM

O=S(=O)(NCc1[nH]nnc1CN1CCN(c2ccc(Cl)c(Cl)c2)CC1)c1ccc(I)cc1
inhibition [1]: 5%
IC50 [2]: > 56 µM

C[C@@H](O)[C@H]1C(=O)N2C(C(=O)O)=C(SCCNC=N)C[C@H]12 [IMIPENEM ANHYDROUS]
MIC (Escherichia coli [14]): 0.2 µg/mL (≈ 0.668 µM)

C#CCCOCc1nn[nH]c1CNS(=O)(=O)c1ccc(I)cc1
inhibition (Enterobacter cloacae): 0%
IC50 [6]: > 25 µM
IC50 [7]: > 25 µM
Ki [8]: 0.41 µM
inhibition [9]: 0%
Activity [10]: inactive
inhibition [1]: 79%
IC50 [3]: 1.3 µM
IC50 [2]: 3.3 µM
IC50 [4]: > 56 µM
inhibition [11]: 0%
MIC (Escherichia coli [12]): > 60 µg/mL
inhibition [13]: 76%
MIC (Escherichia coli [14]): > 60 µg/mL
